# An excerpt weighted towards active compounds, which were near 1.6% of everything screened.
# LANA-H2A inh: blockers of LANA interaction with H2A/H2B – biochemical, FP readout, HTS, primary screen; hit rate 0.6% among 320,000; cell-free LANA-H2A/H2B peptide, fluorescence polarization; AID 2629, 2010; Protein LANA1 (Human herpesvirus 8 type P (isolate GK18)), Q9QR71; inhibition, % (no concentration beside the values); in the data active means inhibition mostly above about 10%, no sharp cut-off; inactive means mostly below about 6.7%
# HDAC3 inhib: HDAC3 deacetylase inhibitors, primary screen, biochemical, fluorescence, cell-free homogeneous; AID 2718, 2010; hit rate 0.15% among 320,000; inhibition, % at 8.3 µM; recombinant HDAC3, fluorogenic peptide/trypsin coupled; Histone deacetylase 3 (Homo sapiens), O15379; in the data active means inhibition above about 26%, passing the limit was not always enough
# Pemphigus Ab inh: inhibitors of pemphigus antibody binding to DSG3, primary screen, biochemical, bead-based, flow cytometry, scFv-GFP; DSG3-coupled beads, scFv-anti-DSG3-GFP binding; active compounds read low; binding (percent of control), % at 10 µM; Desmoglein-3 (Homo sapiens), P32926; hit rate 0.48% among 310,000;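 active means binding more than 3 SD below its plate's average and above zero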;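 further: hits lower antibody fragment binding to DSG3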
# T cell modulator: modulators of CD8 T cell-vesicle binding, primary screen, mouse 2C CD8+ T cells, flow cytometry. 2C CD8+ T cell-vesicle binding; active compounds read low. response (vesicle binding), % at 7 µM. hit rate 0.068% among 330,000;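 active means response, share of CD8 T cells binding vesicles, and their 90th percentile fluorescence all below set limits, cut at about 80% in these data, passing the limit was not always enough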;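 further: values below 100% mean blocked vesicle binding to the CD8+ T cells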
#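 Read-out – percent CD8+ FL2 mean versus row control · System – murine 2C transgenic CD8+ T lymphocytes · Times – 1.5 h cell–vesicle binding at 37 °C, then 20 min icy labelling · Control set – naked vesicles low, QL9 vesicles with vehicle high · Detection – cytometric PE anti-B7-1 and Alexa647 anti-CD8 signals after 1% paraformaldehyde fixation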
# Arr AP2 block: inhibitors of beta-arrestin/AP2 binding, primary screen, biochemical, GPCR trafficking, flow cytometry | beta-arrestin 1 C-terminal peptide binding to AP2 beta2-adaptin appendage (human) | FITC-arrestin peptide / GST-AP2 beads; AP2 beta2 appendage carries R879A mutation | inhibition, % at 10 µM | hit rate 0.31% among 340,000 | AID 504490, 2011;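 active means inhibition above a set limit, near 3 SD of compounds lacking own fluorescence, cut at about 54% in these data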;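 further: plate controls were DMSO wells for no effect and 5 µM unlabelled arrestin peptide for full effect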
#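 Material – GST-tagged AP2 beta2-adaptin appendage (R879A) on 4 µm glutathione beads · Probe or stimulus – fluorescein-tagged arrestin peptide at 50 nM final · Timing – 12 min plus 1 h, RT · Detection – bead flow cytometry, FITC channel · Read-out basis – inhibition as reduced fluorescein signal on beads, percent · Medium – PBS plus Tween 20 (0.05%) and BSA (0.1%)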
# JMJD2C inh: inhibitors of GASC-1 histone demethylase, primary screen, biochemical, fluorescence, DELFIA europium. hit rate 0.069% among 330,000. GST-JMJD2C(1-420) H3K9me3 demethylation. inhibition, % at 2.35 µM. AID 2099, 2009. Lysine-specific demethylase 4C (Homo sapiens), Q9H3R0;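 active means more than half of a compound's replicate wells show inhibition beyond 50%, single wells judged on their own value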;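 further: signal counts dimethyl H3K9 product captured on neutravidin plate; 0% = median of DMSO wells and 100% = 0.3 times that DMSO median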
# Target sequence (Q9H3R0 1-420 limits assumed): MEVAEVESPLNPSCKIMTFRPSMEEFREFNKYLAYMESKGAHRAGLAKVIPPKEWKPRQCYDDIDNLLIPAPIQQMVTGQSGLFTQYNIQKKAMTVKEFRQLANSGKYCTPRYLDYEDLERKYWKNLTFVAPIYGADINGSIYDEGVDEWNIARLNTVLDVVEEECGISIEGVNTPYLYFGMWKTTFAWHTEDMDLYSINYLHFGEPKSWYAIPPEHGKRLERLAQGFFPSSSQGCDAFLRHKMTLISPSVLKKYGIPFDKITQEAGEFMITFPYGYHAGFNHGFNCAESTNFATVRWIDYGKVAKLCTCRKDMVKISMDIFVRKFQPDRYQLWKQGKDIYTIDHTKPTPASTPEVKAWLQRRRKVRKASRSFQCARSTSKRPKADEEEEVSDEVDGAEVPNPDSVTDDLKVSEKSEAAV
# Arr AP2 CP1: inhibitors of arrestin peptide binding to AP2, confirmation, biochemical, cherry pick 1, flow cytometry beads; shares compounds with Arr AP2 block; GST-AP2 beads, FITC arrestin peptide binding; GST-fused beta2-adaptin appendage, R879A mutant; inhibition, % at 10 µM; hit rate 2% among 1,300; AID 504908, 2011;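 active means inhibition above a set limit, roughly 3 SD of non-fluorescent compound noise, cut at about 38% in these data; inactive means inhibition at or below that limit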;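 further: loss of bead fluorescence from 50 nM FITC arrestin peptide bound to appendage; 0% = negative control wells and 100% = excess unlabelled arrestin peptide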
# GST GSH counter: GST-fluorescein capture on glutathione beads, confirmation, artefact control for arrestin-AP2 inhibitor project, biochemical, cherry pick 1, flow cytometry. shares compounds with Arr AP2 block. GST-fluorescein binding to GSH beads, fluorescence, counter-screen. inhibition, % at 10 µM. hit rate 2% among 1,300;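 active means inhibition above 50%, about 3 SD of the inhibition seen with non-fluorescent compounds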;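 further: fluorescein maleimide labelled GST captured on 4 micron glutathione beads; higher means more loss of bead fluorescence from quenching or blocked binding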
# Numbers without * were called inactive; i = inactive; u = inconclusive; x = no result given.
SMILES,LANA-H2A inh,HDAC3 inhib,Pemphigus Ab inh,T cell modulator,Arr AP2 block,JMJD2C inh,Arr AP2 CP1,GST GSH counter
O=C(Nc1cccnc1Cl)c1noc2c1CCc1ccccc1-2,-0.8,6.1,98.3,171.3,54.7*,-4.4,10.3,-15.8
Cc1cc(-n2cnnn2)ccc1C(C)C,3.2,0.3,95.7,253.7,16.9,-3.7,x,x
CCC(C)(C)NC(=O)CN(Cc1ccc(OC)cc1)C(=O)CCC(=O)Nc1nccs1,-1.1,0.4,114.2,239.6,-0.6,-175.8,x,x
COc1ccc(NC(=O)CSc2cccc3cccnc23)c(OC)c1,0.3,-0.2,107.5,208.8,7.3,-3.0,x,x
NC(=O)C(NN=C(c1ccccc1)c1ccccc1)c1ccccc1 (stereo not drawn),x,x,94.3,x,x,x,x,x
CCc1ccccc1NC(=O)Nc1cccn(Cc2ccc(F)cc2)c1=O,-0.9,-4.8,100.9,645.5,58.2*,6.6,-4.8,-12.2
C1=C(CCNc2nnnn2-c2ccccc2)CCCC1,0.5,5.5,x,545.9,54.7*,-1.0,3.9,-1.4
O=C(COC(=O)C1(c2ccccc2F)CCCC1)NCc1cccs1,4.7,-2.8,110.0,135.8,58.2*,-44.7,-2.6,-4.5
O=S(=O)(/N=C(/Nc1cccc2ccccc12)c1ccccc1)c1cccs1,-2.8,-4.0,96.2,350.0,99.9*,16.2,5.0,-13.1
CN(C)S(=O)(=O)c1ccc(Cl)c(NC(=O)COC(=O)C2CSC3(C)CCC(=O)N23)c1 (stereo not drawn),-4.0,-5.2,96.2,148.2,25.3,12.4,1.2,11.7
CCOC(=O)C1=C(COC(=O)Cc2c(F)cccc2Cl)NC(=O)NC1C (stereo not drawn),-2.0,-7.4,x,347.6,3.6,3.9,10.0,-10.0
O=C(Oc1ccccc1F)c1ccc2c(=O)n3c(nc2c1)CCC3,-1.9,7.1,99.5,214.8,57.4*,u,4.6,-1.1
Cc1noc(C)c1COc1ccccc1C(=O)NC1CCC(C)CC1 (stereo not drawn),-7.9,-0.9,114.0,240.0,-2.6,6.1,x,x
COc1ccc(/C=C/C(=O)OCC(=O)NC2CCCC(C)C2C)c(OC)c1 (stereo not drawn),5.6,-5.6,103.7,171.1,64.0*,4.6,2.7,-6.0
NS(=O)(=O)c1ccc(NC(=O)C2C3C=CC(C3)C2C(=O)O)cc1 (stereo not drawn),4.9,3.8,99.9,162.2,57.8*,7.8,24.1,-7.0
O=C(NC(=S)Nc1ccc(Br)c(Cl)c1)C1CC1,1.3,2.8,104.9,329.9,33.9,-0.8,x,x
CN(c1ccc(F)cc1)S(=O)(=O)c1ccc(Cl)c(C(=O)NCC2(N3CCOCC3)CCCCC2)c1,x,x,x,x,-2.5,x,-13.3,-6.2
O=C(CCCC(=O)Nc1cccnc1)Nc1cccnc1,-1.5,-1.4,94.9,239.2,81.5*,-0.1,-8.1,x
O=C(/C=C/c1ccc2c(c1)OCO2)NCCS(=O)(=O)N1CCN(c2ccccc2)CC1,x,x,103.9,x,x,x,x,x
CCC(Sc1nnc(-c2ccco2)n1C)C(=O)Nc1nnc(C)s1 (stereo not drawn),-6.3,-2.3,x,214.2,0.3,-11.3,x,x
O=C(CCc1ccccc1)N1CCN(c2ccccn2)CC1,0.4,-6.0,92.9,253.5,0.6,-7.3,x,x
C#Cc1cccc(NC(=O)Cc2cccs2)c1,-0.4,-1.4,118.5,172.7,56.3*,-2.9,2.8,-8.4
COc1ccc(CCC(=O)N2CCN(S(=O)(=O)c3ccc(C)cc3)CC2)cc1,-1.8,0.3,101.0,313.9,-4.5,5.3,x,x
C=CCN(C(=O)c1csnn1)C(C(=O)NC1CCCC1)c1ccccc1 (stereo not drawn),-5.1,3.6,103.8,i,-3.4,-19.6,x,x
COc1ccc(OC)c(NC(=O)COC(=O)c2cc3c(s2)CCC3)c1,0.5,-1.9,72.7,215.0,79.5*,-3.1,10.2,3.8
SMILES,LANA-H2A inh,HDAC3 inhib,Pemphigus Ab inh,T cell modulator,Arr AP2 block,JMJD2C inh,Arr AP2 CP1,GST GSH counter
O=C(CCN1CCOCC1)NNC(=O)c1ccc([N+](=O)[O-])cc1[N+](=O)[O-],-0.3,-0.7,91.6,256.1,-5.0,-0.8,x,x
CCCN1C(=O)c2cccc3c(N4CCCCC4)ccc(c23)C1=O,12.8,-0.3,122.8,347.7,x,0.3,x,x
O=C(Nc1cc(Cl)ccc1-n1cncn1)c1ccccc1OC(F)F,x,x,92.4,x,68.0*,x,6.1,-5.7
CCn1ncc(C(=O)Nc2ccc([N+](=O)[O-])cc2OC)c1C,2.5,-6.8,95.7,332.8,0.8,-0.3,x,x
CC(=O)N1CCN(c2ccc(NC(=O)c3ccc(OCc4ccccc4)cc3)cc2)CC1,3.5,0.6,109.9,217.8,99.9*,4.9,-11.9,-8.3
O=C(c1ccccc1CCc1ccccc1)N1CCN(c2ccccn2)CC1,-2.7,0.5,101.3,278.0,84.5*,21.7,-7.9,-0.8
Cc1ccc(CNC(=O)Cn2cnc(S(=O)(=O)N3CCC(C)CC3)c2)o1,-7.1,2.1,x,383.5,55.2*,-24.7,-4.0,-0.2
CCNC(=O)/C(C#N)=C/c1c(N2CCN(Cc3ccc4c(c3)OCO4)CC2)nc2c(C)cccn2c1=O,4.2,-0.1,106.6,265.6,57.2*,16.2,3.6,-7.0
CCn1nc(NC(=O)CC(C)C)c2cc3cccc(C)c3nc21,0.3,-4.8,108.8,429.7,54.9*,16.2,7.9,3.4
Fc1cccc(F)c1/C=N/Nc1ccccn1,0.7,-0.5,96.7,443.7,55.2*,-1.4,-4.3,-2.1
CCOc1ccc(NC(=O)CN2C(=O)C(C)SC(C)C2=O)cc1 (stereo not drawn),-2.1,-3.4,x,321.1,54.9*,-1.0,-8.5,-15.4

# Screening results from PubChem.
